Assay results: ChEMBL document CHEMBL1152334, “Quassinoid inhibition of AP-1 function does not correlate with cytotoxicity or protein synthesis inhibition” (J Nat Prod, 2009)
Calls of active or inactive are those of the source. No cut-off for these calls is given here.

Assays:
[1] = Growth inhibition of human NCI60 cells; format: functional
[2] = target: Transcription factor Jun (Homo sapiens) (UniProt P05412); assay: Inhibition of TPA-induced AP1 transfected in HEK293 cells assessed as inhibition of […] reporter activity at 0.1 to 10 uM treated 1 hr before TPA stimulation measured after 18 hrs by luciferase reporter gene assay; format: cell-based
Method in brief: (§1)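 HEK293 cells were grown in DMEM with 10% FBS at 37 °C and 5% CO2. They were transiently transfected with a luciferase reporter (0.1 µg/well); reporters were AP-1 (four TRE consensus copies from GCN4), NF-κB (five responsive-element copies) or SRE. After 24 h, medium went to DMEM with 0.2% FBS. Cells were pretreated 1 h with compound or DMSO, then given TPA 10 ng/mL for 18 h. Firefly luciferase was read from passive-lysis lysates, TPA alone = 100%, in quadruplicate.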

HeLa = assay: Inhibition of protein synthesis in human HeLa cells assessed as [35S]methionine incorporation into protein treated for 45 mins before [35S]methionine addition by Whatman paper analysis; format: functional, cell-based
HEK293 = assay: Inhibition of TPA-induced NF-kappaB transfected in HEK293 cells at 0.1 to 10 uM treated 1 hr before TPA stimulation measured after 18 hrs by luciferase reporter gene assay; format: cell-based; method in brief: as §1
[3] = Inhibition of protein synthesis in cell-free extract of mouse Krebs2 cells by SDS-PAGE; format: functional
Nucleic Acid = assay: Inhibition of TPA-induced SRE transfected in HEK293 cells at 0.1 to 10 uM treated 1 hr before TPA stimulation measured after 18 hrs by luciferase reporter gene assay; format: cell-based; method in brief: as §1
[4] = Growth inhibition of human AP-1 beta-lactamase reporter screening assay cells at 1 uM; conditions: AP-1 reporter cells

Chain of Transcription factor Jun (Homo sapiens) (P05412 whole entry): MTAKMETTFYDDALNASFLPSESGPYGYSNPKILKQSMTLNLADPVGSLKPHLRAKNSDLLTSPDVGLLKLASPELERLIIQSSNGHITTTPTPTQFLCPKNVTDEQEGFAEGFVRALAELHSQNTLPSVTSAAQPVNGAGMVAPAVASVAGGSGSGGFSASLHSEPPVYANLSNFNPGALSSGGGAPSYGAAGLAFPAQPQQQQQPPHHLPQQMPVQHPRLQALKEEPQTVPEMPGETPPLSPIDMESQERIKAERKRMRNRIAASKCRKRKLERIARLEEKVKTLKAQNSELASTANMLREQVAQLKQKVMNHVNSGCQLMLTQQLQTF

Row | Compound | GI50 ([1]; Homo sapiens, NCI60) [nM] | also measured
1 | CC(C)=CC(=O)O[C@@H]1[C@H]2C(C)=CC(=O)[C@@H](O)[C@]2(C)[C@H]2[C@@]3(O)OC[C@@]24[C@@H]1OC(=O)C[C@H]4[C@@H](C)[C@H]3O | 19 | –
2 | COC(=O)[C@@]12OC[C@]34[C@H]([C@@H](O)C1O)[C@@]1(C)CC(=O)C(OC(=O)CC(C)C(F)(F)F)=C(C)[C@@H]1C[C@H]3OC(=O)[C@H](O)[C@H]42 (some centres undefined) | 2900 | –
3 | C=C1[C@@H](O)[C@]2(O)OC[C@@]34[C@H]1[C@@H](OC(=O)C/C=C/CCCCCCCC)C(=O)O[C@@H]3C[C@H]1C(C)=CC(=O)[C@@H](O)[C@]1(C)[C@@H]24 | 24 | –
4 | CC(=O)O[C@H]1C(=O)O[C@@H]2C[C@H]3C(C)=CC(=O)[C@@H](O)[C@]3(C)[C@H]3[C@]4(O)OC[C@]32[C@@H]1[C@@H](C)[C@H]4O [HOLACANTHONE] | 30 | –
5 | CC(C)=CC(=O)O[C@H]1C(=O)O[C@@H]2C[C@H]3C(C)=CC(=O)[C@@H](O)[C@]3(C)[C@H]3[C@@]4(O)OC[C@]32[C@@H]1[C@@H](C)[C@H]4O | 21 | –
6 | CC(=O)OC(C)(C)/C(C)=C/C(=O)O[C@H]1C(=O)O[C@@H]2C[C@H]3[C@H](C)C(=O)C(O[C@@H]4O[C@H](CO)[C@@H](O)[C@H](O)[C@H]4O)=C[C@]3(C)[C@H]3[C@@H](O)[C@H](O)[C@]4(C(=O)O)OC[C@]32[C@@H]14 [BRUCEOSIDE F] | 74000 | –
7 | COC(=O)[C@@]12OC[C@]34[C@H]([C@@H](O)[C@@H]1O)[C@@]1(C)[C@H](O)C(=O)C=C(C)[C@@H]1C[C@H]3OC(=O)[C@H](OC(C)=O)[C@@H]24 [ISOBRUCEIN B] | 100 | –
8 | CC1=CC(=O)[C@@H](O)[C@]2(C)[C@H]3[C@]4(O)OC[C@]35[C@H]([C@@H](C)[C@H]4O)[C@@H](O)C(=O)O[C@@H]5C[C@@H]12 [GLAUCARUBOLONE] | 290 | –
9 | CC[C@@H](C)C(=O)O[C@H]1C(=O)O[C@@H]2C[C@H]3C(C)=CC(=O)[C@@H](O)[C@]3(C)[C@H]3[C@@H](O)[C@H](O)[C@]4(C)OC[C@]32[C@@H]14 [SIMALIKALACTONE D] | 39 | –
10 | CC1=CC(=O)[C@H](O)[C@@]2(C)[C@@H]1C[C@H]1OC(=O)C(OC(=O)CC3=CCCC3)[C@H]3[C@@H](C)[C@@H](O)[C@]4(O)OC[C@]13[C@@H]42 (some centres undefined) | 40000 | –
11 | COC(=O)[C@@]12OC[C@]34[C@H]([C@@H](O)[C@@H]1O)[C@@]1(C)C=C5OC(=O)C=C5[C@@H](C)[C@@H]1C[C@H]3OC(=O)[C@H](O)[C@@H]24 | 160 | –
12 | COC(=O)[C@@]12OC[C@]34[C@H]([C@@H](O)C1O)[C@@]1(C)CC(=O)C(O)=C(C)[C@@H]1C[C@H]3OC(=O)[C@H](OC(=O)/C=C(/c1ccccc1)C(F)(F)F)[C@H]42 (some centres undefined) | 3600 | –
13 | COC(=O)[C@]12OC[C@]34[C@H]([C@@H](O)[C@@H]1O)[C@@]1(C)[C@H](O)C(=O)C=C(C)[C@@H]1C[C@H]3OC(=O)[C@H](OC(=O)CC(C)C)[C@@H]24 [ISOBRUCEIN A] | 17 | –
14 | CC[C@](C)(O)C(=O)O[C@H]1C(=O)O[C@@H]2C[C@H]3C(C)=CC(=O)[C@@H](O)[C@]3(C)[C@H]3[C@@]4(O)OC[C@]32[C@@H]1[C@@H](C)[C@H]4O (stereo in doubt) [GLAUCARUBINONE] | – | GI50 [1]: 21000 nM
15 | COC(=O)[C@]12OC[C@]34[C@H]([C@@H](O)[C@@H]1O)[C@@]1(C)CC(=O)C(O)=C(C)[C@@H]1C[C@H]3OC(=O)[C@H](OC(=O)C=C(C)C)[C@@H]24 [BRUSATOL] | 260 | inhibition [2]: inactive; IC50 (HeLa): < 1000 nM; inhibition (HEK293): inactive; IC50 [3]: 230 nM; inhibition (Nucleic Acid): inactive
16 | COC(=O)[C@@]12OC[C@]34[C@H]([C@H](O)[C@@H]1O)[C@@]1(C)CC(=O)C(OC(C)=O)=C(C)[C@H]1C[C@H]3OC(=O)[C@@H](OC(=O)C=C(C)C)[C@@H]24 | 790 | –
17 | COC(=O)[C@]12OC[C@]34[C@H]([C@@H](O)[C@@H]1O)[C@@]1(C)C=C5OC(=O)C=C5[C@@H](C)[C@@H]1C[C@H]3OC(=O)[C@H](OC(C)=O)[C@@H]24 [SERGEOLIDE] | 3.8 | IC50 (HeLa): < 1000 nM; IC50 [3]: 70 nM
18 | CC1=C[C@H](O)[C@@H](O)[C@]2(C)[C@H]3[C@@]4(O)OC[C@]35[C@H]([C@@H](C)[C@H]4O)[C@@H](O)C(=O)O[C@@H]5C[C@@H]12 [GLAUCARUBOL] | 41000 | IC50 (HeLa): > 2000 nM; IC50 [3]: >30000 nM
19 | CC(C)CC(=O)O[C@H]1C(=O)O[C@@H]2C[C@H]3[C@H](C)C(=O)C(O[C@@H]4O[C@H](CO)[C@@H](O)[C@H](O)[C@H]4O)=C[C@]3(C)[C@H]3[C@@H](O)[C@H](O)[C@]4(C(=O)O)OC[C@]32[C@@H]14 [BRUCEOSIDE E] | 52000 | –
20 | COC(=O)[C@@]12OC[C@]34[C@H]([C@@H](O)[C@@H]1O)[C@@]1(C)CC(=O)C(O)=C(C)[C@@H]1C[C@H]3OC(=O)[C@H](OC(=O)/C=C(\C)C(C)C)[C@@H]24 [BRUCEANTIN] | 5 | IC50 (HeLa): 51 nM; IC50 [3]: 410 nM
21 | CC[C@](C)(O)C(=O)O[C@H]1C(=O)O[C@@H]2C[C@H]3C(C)=CC(=O)[C@@H](O)[C@]3(C)[C@H]3[C@@]4(O)OC[C@]32[C@@H]1[C@@H](C)[C@H]4O (stereo in doubt; 4) [GLAUCARUBINONE] | – | GI50 [1]: 1800 nM; inhibition at 1 µM [4]: < 25%; IC50 (HeLa): 270 nM; IC50 [3]: 290 nM
22 | CC1=CC(=O)[C@H](O)[C@@]2(C)[C@@H]1C[C@H]1OC(=O)[C@@H](OC(=O)C(C)(C)CO)[C@@H]3[C@@H](C)[C@@H](O)[C@]4(O)OC[C@@]31[C@@H]42 | 95 | –
23 | C=C1[C@@H](O)[C@@]2(O)OC[C@@]34[C@H]1[C@@H](OC(=O)C/C=C(\C)CCCCC)C(=O)O[C@@H]3C[C@H]1C(C)=CC(=O)[C@@H](O)[C@]1(C)[C@@H]24 | 1.5 | –
24 | COC(=O)[C@@]12OC[C@]34[C@H]([C@@H](O)C1O)[C@@]1(C)CC(=O)C(OC(=O)/C=C(/c5ccccc5)C(F)(F)F)=C(C)[C@@H]1C[C@H]3OC(=O)[C@H](O)[C@H]42 (some centres undefined) | 7400 | –
25 | CC[C@@](O)(CC(=O)O[C@@H]1C(=O)O[C@@H]2C[C@@H]3C(C)=CC(=O)[C@H](O)[C@]3(C)[C@H]3[C@]4(O)OC[C@]32[C@@H]1[C@@H](C)[C@H]4O)C(C)C [PENINSULARINONE] | 1 | –
26 | COC(=O)[C@@]12OC[C@]34[C@H]([C@@H](O)C1O)[C@@]1(C)CC(=O)C(O)=C(C)[C@@H]1C[C@H]3OC(=O)[C@H](OC(=O)CC(C)C(F)(F)F)[C@H]42 (some centres undefined) | 28 | –
27 | C/C=C(\C)C(=O)O[C@@H]1[C@H]2C(C)=CC(=O)[C@@H](O)[C@]2(C)[C@H]2[C@@]3(O)OC[C@]24[C@H]([C@@H](C)[C@H]3O)[C@@H](OC(C)=O)C(=O)O[C@H]14 [HANNOAENONE] | 40 | –
28 | C=C1[C@@H](O)[C@@]2(O)OC[C@@]34[C@H]1[C@@H](OC(=O)C/C=C/CCCCCCCC)C(=O)O[C@@H]3C[C@H]1C(C)=CC(=O)[C@@H](O)[C@]1(C)[C@@H]24 | 24 | IC50 (HeLa): > 2000 nM; IC50 [3]: <10000 nM
29 | COC1=C[C@@H](C)[C@@H]2C[C@H]3OC(=O)C[C@H]4C(C)=C(OC)C(=O)[C@H]([C@@]2(C)C1=O)[C@@]34C [QUASSIN] | – | inhibition [2]: inactive; IC50 (HeLa): > 2000 nM; inhibition (HEK293): inactive; IC50 [3]: >30000 nM; inhibition (Nucleic Acid): inactive
